Each structure is given as a SMILES string. The source made the active and inactive calls. The calls are words filed in the database; no cut-off is given here.

Assay [1] deals with T1, Protein cereblon/Eukaryotic peptide chain release factor GTP-binding subunit ERF3A/DNA damage-binding protein 1/Cullin-4A (Homo sapiens) (UniProt Q96SW2+Q16531+Q13619+P15170). Description: Protac activity at GSPT1/CUL4/DDB1/CRBN in human RS4:11/IRMI-2 cells harboring p53 hotspot mutation Y236H/R249G assessed as decrease in GSPT1 protein level after 2 hrs by Western blot analysis. It is filed as cell-based. The procedure, abridged:
(§1)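 RS4;11 (wild-type p53) or RS4;11/IRMI-2 (MDM2 inhibitor-resistant derivative, mutant p53) cells kept in RPMI 1640 with 10% FBS at 37 °C, 5% CO₂. 2×10^6 cells/well treated at the indicated concentrations and times, then lysed in ice-cold lysis buffer with protease inhibitor. GSPT1 detected by Western blot with a specific antibody.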

The subject of a further assay is RS4-11. As to the kind of experiment: Antiproliferative activity against human RS4:11 cells expressing wild type p53 assessed as cell growth inhibition after 4 days by WST-8 assay. It is filed as functional, cell-based. The conditions noted are these: RS4-11, 96 h. The procedure, abridged:
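Leukemia cells seeded at 10000–20000 cells/well, breast cancer lines at 5000–10000 cells/well. Serially diluted compound added, then 4 days at 37 °C, 5% CO2. Growth read with WST-8 reagent after at least 1 h, absorbance at 450 nm. RS4;11, MOLM-13 and breast lines were grown in RPMI 1640; MV-4-11 and HL-60 in IMDM; all with 10% FBS. Mean ± SE, at least three independent experiments.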

Assay [2] has as its target T2, E3 ubiquitin-protein ligase Mdm2 (Homo sapiens, UniProt Q00987). As to the kind of experiment: Displacement of PMDM6-F fluorescent probe from human recombinant His-tagged MDM2 (1 to 118 residues) after 15 mins by fluorescence polarization assay. The procedure, abridged: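 Recombinant human His-tagged MDM2 (residues 1–118) with a FAM-labelled p53-based peptide as fluorescent probe; competitive fluorescence-polarization binding. Mean ± standard error from at least three independent experiments.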
Target sequence in this assay (Q00987 whole entry, the tested form may be a part): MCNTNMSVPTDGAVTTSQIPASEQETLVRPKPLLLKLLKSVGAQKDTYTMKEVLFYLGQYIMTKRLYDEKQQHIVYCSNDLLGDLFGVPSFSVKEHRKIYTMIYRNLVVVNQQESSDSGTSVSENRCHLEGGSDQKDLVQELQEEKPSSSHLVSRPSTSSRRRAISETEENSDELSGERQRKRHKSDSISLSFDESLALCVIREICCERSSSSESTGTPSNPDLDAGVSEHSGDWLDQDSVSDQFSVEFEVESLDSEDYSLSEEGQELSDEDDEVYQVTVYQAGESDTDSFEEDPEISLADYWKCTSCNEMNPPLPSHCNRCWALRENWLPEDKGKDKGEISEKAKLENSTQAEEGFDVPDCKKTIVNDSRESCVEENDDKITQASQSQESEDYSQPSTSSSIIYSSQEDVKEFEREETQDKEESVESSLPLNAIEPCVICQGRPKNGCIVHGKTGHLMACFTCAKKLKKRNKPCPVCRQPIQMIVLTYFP

Assay [3] relates to MDA-MB-231. Description: Antiproliferative activity against human MDA-MB-231 cells assessed as cell growth inhibition after 4 days in presence of control siRNA for 3 days followed by compound treatment by WST-8 assay. It is filed as functional, cell-based. Background: Formazan colour is commonly taken as a measure of viable cells.
The target of assay [4] is T1, Protein cereblon/Eukaryotic peptide chain release factor GTP-binding subunit ERF3A/DNA damage-binding protein 1/Cullin-4A (Homo sapiens). As to the kind of experiment: Protac activity at GSPT1/CUL4/DDB1/CRBN in human RS4:11 cells expressing wild type p53 assessed as decrease in GSPT1 protein level after 2 hrs by Western blot analysis. It is filed as cell-based. The procedure, abridged:
as §1
Background: A western blot detects proteins with antibodies after separation by electrophoresis.

Assay [5] has as its system MDA-MB-468. Description: Antiproliferative activity against human MDA-MB-468 cells assessed as cell growth inhibition after 4 days in presence of control siRNA for 3 days followed by compound treatment by WST-8 assay. It is filed as functional, cell-based.
For assay [6], the target named is T3, Eukaryotic peptide chain release factor GTP-binding subunit ERF3A (Homo sapiens, UniProt P15170). As to the kind of experiment: Induction of GSPT1 degradation in human MDA-MB-231 cells transfected with CRBN siRNA LQ-021086-10-0002 assessed as decrease in GSPT1 protein level at 0.1 uM after 2 to 24 hrs by Western blot analysis. It is filed as cell-based. The procedure, abridged:
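MDA-MB-231 cells transfected with CRBN or non-targeting siRNA, then exposed to 0.1 μM compound for 2 h or 24 h. Lysed in ice-cold lysis buffer with protease inhibitor; GSPT1 and cereblon probed by Western blot.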

In assay [7] the target is GSPT1/E3 ubiquitin-protein ligase Mdm2 (Homo sapiens) (UniProt Q00987+P15170). As to the kind of experiment: Binding affinity to GSPT1/MDM2 in human MDA-MB-231 cells assessed as GSPT1 degradation at 0.1 to 1 uM after 2 hrs by Western blot analysis. It is filed as cell-based.
Chain of GSPT1/E3 ubiquitin-protein ligase Mdm2 (Homo sapiens) (P15170 whole entry, looked up): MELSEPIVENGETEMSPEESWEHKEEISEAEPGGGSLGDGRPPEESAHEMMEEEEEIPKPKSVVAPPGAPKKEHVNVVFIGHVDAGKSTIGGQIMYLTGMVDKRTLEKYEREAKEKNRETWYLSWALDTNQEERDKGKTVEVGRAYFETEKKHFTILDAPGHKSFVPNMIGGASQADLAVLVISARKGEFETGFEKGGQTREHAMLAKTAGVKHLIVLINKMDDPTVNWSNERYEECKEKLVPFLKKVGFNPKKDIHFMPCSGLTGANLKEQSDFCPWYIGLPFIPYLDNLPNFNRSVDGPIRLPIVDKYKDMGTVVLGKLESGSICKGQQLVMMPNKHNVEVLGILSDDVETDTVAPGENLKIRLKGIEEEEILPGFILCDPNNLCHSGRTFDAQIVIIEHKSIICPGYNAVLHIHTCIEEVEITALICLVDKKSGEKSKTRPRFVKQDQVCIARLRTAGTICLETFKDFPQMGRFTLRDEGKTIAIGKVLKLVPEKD
Chain of GSPT1/E3 ubiquitin-protein ligase Mdm2 (Homo sapiens) (Q00987 whole entry, looked up): as the sequence (Q00987 whole entry, the tested form may be a part) above
Assay [8] addresses Cellular tumor antigen p53 (Homo sapiens) (UniProt P04637). Description: Activation of p53 in human RS4:11 cells assessed as increase in BAX mRNA expression at 3 nM after 1 to 2 hrs by qRT-PCR analysis. It is filed as cell-based. The procedure, abridged: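 RS4;11 cells (RPMI 1640, 10% FBS, 37 °C, 5% CO2) treated with 3 nM or 10 nM compound; total RNA extracted and mRNA of p53 targets MDM2, CDKN1A, PUMA and BAX quantified by qRT-PCR. Mean ± standard error from at least three independent experiments.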
In general terms: Real-time PCR tracks product formation cycle by cycle.

Assay [9] deals with T1, Protein cereblon/Eukaryotic peptide chain release factor GTP-binding subunit ERF3A/DNA damage-binding protein 1/Cullin-4A (Homo sapiens). Description: Protac activity at GSPT1/CUL4/DDB1/CRBN in human RS4:11 cells expressing wild type p53 assessed as effect on GSPT1 mRNA level after 3 hrs by qRT-PCR analysis. It is filed as cell-based. The procedure, abridged:
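Total RNA taken from treated cells at the indicated time points. RNA concentration measured on a plate reader. GSPT1 mRNA quantified by qRT-PCR. Data are mean ± standard error from at least three independent experiments.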

The subject of assay [10] is MDA-MB-468. As to the kind of experiment: Antiproliferative activity against human MDA-MB-468 cells transfected with CRBN siRNA LQ-021086-11-0002 assessed as cell growth inhibition after 4 days by WST-8 assay. It is filed as functional, cell-based. As to conditions: MDA-MB-468, 96 h. The procedure, abridged:
(§2)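 MDA-MB-231 or MDA-MB-468 cells transfected for 2 days using Lipofectamine RNAiMAX with MDM2 siRNA, one of two CRBN siRNAs, or non-targeting control siRNA. Compound then added and growth read by WST-8 at 450 nm.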

Assay [11] addresses T2, E3 ubiquitin-protein ligase Mdm2. Description: Induction of MDM2 degradation in human RS4:11 cells assessed as downregulation of MDM2 at 1 to 30 nM after 1 hr by Western blot analysis. It is filed as cell-based. The procedure, abridged:
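Western blots of MDM2 and p53 protein were run on RS4;11 cells (wild-type p53) in RPMI 1640 with 10% FBS. 2×10^6 cells/well were treated at the indicated concentrations for 1 h or 2 h. Lysis was in ice-cold buffer with protease inhibitor, followed by probing with specific antibodies.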
Target sequence in this assay (Q00987 whole entry, looked up, the tested form may be a part): as the sequence (Q00987 whole entry, the tested form may be a part) above

The subject of assay [12] is MDA-MB-231. Description: Antiproliferative activity against human MDA-MB-231 cells harboring mutant p53 assessed as cell growth inhibition without interaction with cereblon after 4 days by WST-8 assay. It is filed as functional, cell-based. The conditions noted are these: MDA-MB-231, 96 h.
For assay [13], the target named is T3, Eukaryotic peptide chain release factor GTP-binding subunit ERF3A. Description: Induction of GSPT1 degradation in human MDA-MB-231 cells transfected with CRBN siRNA LQ-021086-11-0002 assessed as decrease in GSPT1 protein level at 0.1 uM after 2 to 24 hrs by Western blot analysis. It is filed as cell-based. The procedure, abridged:
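MDA-MB-231 or MDA-MB-468 cells transfected 2 days with CRBN siRNA (Lipofectamine RNAiMAX; non-targeting siRNA as control), then exposed to 0.1 μM for 2 h or 24 h. Cell culture was RPMI 1640 with 10% FBS at 37 °C, 5% CO2. GSPT1 and cereblon protein were probed by Western blot.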

In assay [14] the target is T1, Protein cereblon/Eukaryotic peptide chain release factor GTP-binding subunit ERF3A/DNA damage-binding protein 1/Cullin-4A (Homo sapiens). Description: Protac activity at GSPT1/CUL4/DDB1/CRBN in human RS4:11/IRMI-2 cells harboring p53 hotspot mutation Y236H/R249G assessed as effect on GSPT1 mRNA level after 3 hrs by qRT-PCR analysis. It is filed as cell-based.
Assay [15] concerns the target T3, Eukaryotic peptide chain release factor GTP-binding subunit ERF3A. As to the kind of experiment: Induction of GSPT1 degradation in human RS4:11 cells at 0.1 uM pretreated with Nedd8 inhibitor MLN4924 followed by compound treatment after 2 hrs by Western blot analysis.
For assay [16], the system named is MDA-MB-231. Description: Antiproliferative activity against human MDA-MB-231 cells transfected with MDM2 siRNA assessed as cell growth inhibition after 4 days by WST-8 assay. The conditions noted are these: MDA-MB-231, 96 h. It is filed as functional, cell-based. The procedure, abridged: as §2

T3 sequence (P15170 whole entry): as the sequence (P15170 whole entry, looked up) above
T1 sequence (P15170 whole entry, looked up): as above
T1 sequence (Q13619 whole entry, looked up): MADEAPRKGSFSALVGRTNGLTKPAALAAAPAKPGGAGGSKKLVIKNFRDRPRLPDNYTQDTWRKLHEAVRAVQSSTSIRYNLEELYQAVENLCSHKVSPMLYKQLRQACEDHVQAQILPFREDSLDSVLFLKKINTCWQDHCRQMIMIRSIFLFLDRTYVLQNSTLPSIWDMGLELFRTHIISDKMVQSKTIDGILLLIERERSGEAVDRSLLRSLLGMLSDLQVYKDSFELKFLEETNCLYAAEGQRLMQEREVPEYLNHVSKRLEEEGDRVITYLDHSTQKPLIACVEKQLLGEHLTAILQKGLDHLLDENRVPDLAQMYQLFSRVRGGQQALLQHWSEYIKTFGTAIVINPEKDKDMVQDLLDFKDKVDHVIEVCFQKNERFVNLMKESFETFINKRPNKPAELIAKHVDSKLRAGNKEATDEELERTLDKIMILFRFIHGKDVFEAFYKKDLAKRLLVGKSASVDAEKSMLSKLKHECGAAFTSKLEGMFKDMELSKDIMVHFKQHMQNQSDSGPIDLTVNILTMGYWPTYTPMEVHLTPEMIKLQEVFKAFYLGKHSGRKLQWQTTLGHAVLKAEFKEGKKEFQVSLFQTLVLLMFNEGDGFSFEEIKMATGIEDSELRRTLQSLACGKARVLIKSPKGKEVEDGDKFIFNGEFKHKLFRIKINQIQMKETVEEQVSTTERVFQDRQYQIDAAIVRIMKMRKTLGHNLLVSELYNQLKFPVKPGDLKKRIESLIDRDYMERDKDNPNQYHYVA
T1 sequence (Q16531 whole entry, looked up): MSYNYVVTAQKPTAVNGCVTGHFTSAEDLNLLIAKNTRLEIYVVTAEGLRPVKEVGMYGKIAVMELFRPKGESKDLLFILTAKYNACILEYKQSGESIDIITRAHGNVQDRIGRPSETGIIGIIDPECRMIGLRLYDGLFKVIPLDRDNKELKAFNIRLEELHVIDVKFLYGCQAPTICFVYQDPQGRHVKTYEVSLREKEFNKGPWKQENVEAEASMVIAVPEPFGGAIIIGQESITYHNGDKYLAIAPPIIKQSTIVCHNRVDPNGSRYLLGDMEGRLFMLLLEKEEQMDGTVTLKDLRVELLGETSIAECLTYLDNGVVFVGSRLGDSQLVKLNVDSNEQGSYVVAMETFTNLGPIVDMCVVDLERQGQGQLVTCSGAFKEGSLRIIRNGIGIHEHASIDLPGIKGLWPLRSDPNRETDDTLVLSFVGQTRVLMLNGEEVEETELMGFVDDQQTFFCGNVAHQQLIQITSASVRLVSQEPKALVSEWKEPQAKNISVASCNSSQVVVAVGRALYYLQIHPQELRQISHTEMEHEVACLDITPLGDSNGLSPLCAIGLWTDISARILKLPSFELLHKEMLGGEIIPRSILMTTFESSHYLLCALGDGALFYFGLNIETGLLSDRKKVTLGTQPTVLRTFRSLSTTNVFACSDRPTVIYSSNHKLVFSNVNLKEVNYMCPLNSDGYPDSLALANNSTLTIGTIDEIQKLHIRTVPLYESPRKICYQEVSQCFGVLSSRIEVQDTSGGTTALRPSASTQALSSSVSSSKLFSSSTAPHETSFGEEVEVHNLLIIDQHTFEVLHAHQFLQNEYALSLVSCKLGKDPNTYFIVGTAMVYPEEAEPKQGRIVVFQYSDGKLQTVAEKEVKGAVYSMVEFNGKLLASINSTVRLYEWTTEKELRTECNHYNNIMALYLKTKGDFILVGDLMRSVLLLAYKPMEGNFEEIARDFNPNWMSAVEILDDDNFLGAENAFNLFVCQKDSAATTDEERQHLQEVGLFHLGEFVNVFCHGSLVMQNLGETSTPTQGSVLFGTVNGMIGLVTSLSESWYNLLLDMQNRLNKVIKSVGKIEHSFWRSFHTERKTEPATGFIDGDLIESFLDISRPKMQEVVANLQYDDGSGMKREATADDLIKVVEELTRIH
T1 sequence (Q96SW2 whole entry, looked up): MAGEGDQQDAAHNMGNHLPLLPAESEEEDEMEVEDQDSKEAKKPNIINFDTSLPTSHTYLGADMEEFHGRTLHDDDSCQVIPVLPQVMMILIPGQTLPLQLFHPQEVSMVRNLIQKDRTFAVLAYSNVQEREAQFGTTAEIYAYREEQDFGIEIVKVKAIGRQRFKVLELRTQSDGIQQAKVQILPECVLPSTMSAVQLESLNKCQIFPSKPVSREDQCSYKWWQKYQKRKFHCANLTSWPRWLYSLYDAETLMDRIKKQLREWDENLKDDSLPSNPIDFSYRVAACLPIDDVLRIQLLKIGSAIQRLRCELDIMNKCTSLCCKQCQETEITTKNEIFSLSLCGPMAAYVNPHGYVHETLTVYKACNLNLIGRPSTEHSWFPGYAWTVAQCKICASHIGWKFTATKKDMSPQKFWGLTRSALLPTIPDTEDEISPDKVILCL
Chain of Cellular tumor antigen p53 (Homo sapiens) (P04637 whole entry, looked up): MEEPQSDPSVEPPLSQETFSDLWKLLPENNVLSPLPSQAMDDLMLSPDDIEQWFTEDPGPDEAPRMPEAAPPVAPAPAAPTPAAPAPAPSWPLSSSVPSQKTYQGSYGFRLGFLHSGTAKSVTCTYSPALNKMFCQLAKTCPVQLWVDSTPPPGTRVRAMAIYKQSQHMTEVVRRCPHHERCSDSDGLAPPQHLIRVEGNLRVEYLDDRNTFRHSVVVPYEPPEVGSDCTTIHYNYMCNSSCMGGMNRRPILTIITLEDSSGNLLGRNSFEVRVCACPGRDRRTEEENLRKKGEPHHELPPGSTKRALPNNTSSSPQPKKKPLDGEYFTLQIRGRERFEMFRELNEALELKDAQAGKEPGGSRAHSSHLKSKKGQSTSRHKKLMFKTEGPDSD

In the case of `O=C1CCC(N2Cc3c(CCCCCNC(=O)[C@@H]4NC5(CCCCC5)[C@@]5(C(=O)Nc6cc(Cl)ccc65)[C@H]4c4cccc(Cl)c4F)cccc3C2=O)C(=O)N1` (some centres not stated), the outcome in assay [1] and in [4] was Active. The IC50 (commonly the concentration that inhibits the measured activity by half) in the assay on RS4-11 was 3.5 nM; in [2], 67.5 nM; in the assay on MDA-MB-231 [3], 30 nM; in the assay with MDA-MB-468 [5], 62 nM; in the assay on MDA-MB-468 [10] it was > 1000 nM; in the assay on MDA-MB-231 [12], 39.4 nM. In the assay with MDA-MB-231 [16], the IC50 was 19.3 nM. Besides, the outcome in assay [6], in assay [7], in assay [8], in assay [9], in assay [11] and in assay [13] was inactive. The outcome in assay [14] and in assay [15] was inactive.

Values taken from ChEMBL document CHEMBL4321819, “Simple Structural Modifications Converting a Bona fide MDM2 PROTAC Degrader into a Molecular Glue Molecule: A Cautionary Tale in the Design of PROTAC Degraders” (J Med Chem, 2019).
